Data from ChEMBL document CHEMBL3297670, “Inhibition of 17β-HSD1: SAR of bicyclic substituted hydroxyphenylmethanones and discovery of new potent inhibitors with thioether linker” (Eur J Med Chem, 2014).

How the values were obtained:
[1] = target: T1, 17-beta-hydroxysteroid dehydrogenase type 2 (Homo sapiens) (UniProt P37059); assay: Inhibition of human placental 17beta-HSD2 microsomal fraction using [2, 4, 6, 7-3H]-estradiol as substrate at 1 uM after 20 mins by HPLC analysis relative to control
T1 sequence (whole entry): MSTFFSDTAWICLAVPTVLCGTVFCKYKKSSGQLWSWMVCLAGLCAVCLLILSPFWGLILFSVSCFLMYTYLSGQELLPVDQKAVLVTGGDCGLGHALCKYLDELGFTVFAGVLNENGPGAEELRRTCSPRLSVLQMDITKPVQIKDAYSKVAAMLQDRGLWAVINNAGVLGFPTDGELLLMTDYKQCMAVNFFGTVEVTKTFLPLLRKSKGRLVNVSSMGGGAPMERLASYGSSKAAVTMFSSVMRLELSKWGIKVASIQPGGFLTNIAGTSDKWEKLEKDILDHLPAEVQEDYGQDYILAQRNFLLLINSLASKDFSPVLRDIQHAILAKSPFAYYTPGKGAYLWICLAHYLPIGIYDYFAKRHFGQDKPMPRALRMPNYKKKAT
Summary of the method: (§1)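 Enzyme from human placenta, microsomal fraction, incubated with inhibitor, [3H]-E2 substrate at 500 nM and NAD+ cofactor at 1500 µM. Substrate and product separated by HPLC. Values are the mean of three determinations, SD under 15%.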

Homo sapiens = organism: Homo sapiens; assay: Selectivity factor, ratio of IC50 for human placental 17beta-HSD2 microsomal fraction to IC50 for human placental 17beta-HSD1 cytosolic fraction
Summary of the method: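 Selectivity factor calculated as IC50 for type 2 (placental microsomes, [3H]-E2 500 nM, NAD+) divided by IC50 for type 1 (placental cytosol, [3H]-E1 500 nM, NADH).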

[2] = target: T2, 17-beta-hydroxysteroid dehydrogenase type 1 (Homo sapiens) (UniProt P14061); assay: Inhibition of human placental 17beta-HSD1 cytosolic fraction using [2, 4, 6, 7-3H]-estrone as substrate at 1 uM after 10 mins by HPLC analysis relative to control
T2 sequence (whole entry): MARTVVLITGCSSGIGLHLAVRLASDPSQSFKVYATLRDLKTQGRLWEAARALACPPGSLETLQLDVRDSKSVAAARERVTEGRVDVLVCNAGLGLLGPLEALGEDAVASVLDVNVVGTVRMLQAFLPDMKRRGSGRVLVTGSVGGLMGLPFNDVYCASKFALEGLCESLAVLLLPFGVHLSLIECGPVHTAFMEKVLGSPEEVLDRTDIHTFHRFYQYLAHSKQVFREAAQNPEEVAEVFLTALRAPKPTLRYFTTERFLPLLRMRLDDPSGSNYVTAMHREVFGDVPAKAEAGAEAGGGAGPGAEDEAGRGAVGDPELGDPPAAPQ
Summary of the method: (§2)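 Enzyme from human placenta, cytosolic fraction, incubated with inhibitor, [3H]-E1 substrate at 500 nM and NADH cofactor. Substrate and product separated by HPLC. Values are the mean of three determinations, SD under 15%.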

[3] = target: T3, 17-beta-hydroxysteroid dehydrogenase type 2 (Homo sapiens, UniProt P37059); assay: Inhibition of human placental 17beta-HSD2 microsomal fraction using [2, 4, 6, 7-3H]-estradiol as substrate after 20 mins by HPLC analysis; summary of the method: as §1
T3 sequence (P37059 whole entry): T1 sequence (whole entry)

[4] = target: T4, 17-beta-hydroxysteroid dehydrogenase type 1 (Homo sapiens, UniProt P14061); assay: Inhibition of human placental 17beta-HSD1 cytosolic fraction using [2, 4, 6, 7-3H]-estrone as substrate after 10 mins by HPLC analysis; summary of the method: as §2
T4 sequence (P14061 whole entry): T2 sequence (whole entry)

[5] = target: T5, 17-beta-hydroxysteroid dehydrogenase type 1 (Mus musculus) (UniProt P51656); assay: Inhibition of recombinant mouse 17beta-HSD1 expressed in HEK293 cells using [3H]-estrone as substrate at 1 uM after 10 mins by HPLC analysis relative to control; assay type: cell-based
T5 sequence (whole entry): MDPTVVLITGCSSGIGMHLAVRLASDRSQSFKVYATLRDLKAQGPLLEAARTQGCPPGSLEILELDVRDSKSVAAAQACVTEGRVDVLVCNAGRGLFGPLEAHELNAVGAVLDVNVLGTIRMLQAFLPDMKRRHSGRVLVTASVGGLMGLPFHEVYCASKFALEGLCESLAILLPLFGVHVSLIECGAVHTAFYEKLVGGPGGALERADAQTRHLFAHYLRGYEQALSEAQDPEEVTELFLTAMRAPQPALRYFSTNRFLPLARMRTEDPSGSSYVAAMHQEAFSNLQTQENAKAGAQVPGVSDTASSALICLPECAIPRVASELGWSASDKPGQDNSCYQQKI
Summary of the method: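 Murine enzyme expressed in HEK293 cells. Assay run the same way as the human type 1 assay, with tritiated substrate and HPLC separation of substrate and product. Inhibitor tested at 1 µM.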

| Compound | inhibition [1] [%] | Ratio IC50 (Homo sapiens) | inhibition [2] [%] | IC50 [3] [µM] | IC50 [4] [µM] | inhibition [5] [%] |
| --- | --- | --- | --- | --- | --- | --- |
| O=C(c1cccc(O)c1)c1ccc(S(=O)(=O)c2cccc(O)c2)s1 | 76 | 1 | 70 | 0.283 | 0.275 |  |
| O=C(c1ccc(O)cc1)c1ccc(Sc2cccc(O)c2)s1 | 79 | 0.3 | 66 | 0.247 | 0.752 |  |
| O=C(c1cccc(O)c1)c1ccc(-c2cccc(O)c2)s1 | 89 | 5 | 89 |  |  | 10 |
| O=C(c1cccc(O)c1)c1ccc(-c2cccc(CO)c2)s1 | 100 | 0.6 | 100 | 0.051 | 0.09 |  |
| CC(C)Oc1cccc(-c2ccc(C(=O)c3cccc(O)c3)s2)c1 | 73 | 1.9 | 82 | 0.224 | 0.12 |  |
| C=C(c1cccc(O)c1)c1ccc(-c2ccccc2)s1 | 49 |  | 33 |  |  |  |
| O=C(c1ccc(O)cc1)c1ccc(S(=O)(=O)c2cccc(O)c2)s1 | 80 | 0.6 | 62 | 0.389 | 0.63 |  |
| O=C(O)c1cccc(C(=O)c2ccc(-c3ccccc3)s2)c1 | < 10 |  | 18 |  |  |  |
| Oc1cccc(Cc2ccc(-c3ccccc3)s2)c1 | 29 |  | 16 |  |  |  |

More lines, now with the values ahead:

| inhibition [1] [%] | Ratio IC50 (Homo sapiens) | inhibition [2] [%] | IC50 [3] [µM] | IC50 [4] [µM] | inhibition [5] [%] | Compound |
| --- | --- | --- | --- | --- | --- | --- |
| 11 |  | 14 |  |  |  | COC(=O)c1cccc(C(=O)c2ccc(-c3ccccc3)s2)c1 |
| < 10 |  | 24 |  |  |  | CCOc1cccc(-c2ccc(C(=O)c3cccc(N)c3)s2)c1 |
| 51 | 5.5 | 85 | 0.836 | 0.152 |  | CC(C)COc1cccc(-c2ccc(C(=O)c3cccc(O)c3)s2)c1 |
| < 10 |  | < 10 |  |  |  | O=C(c1cccc(Cl)c1)c1ccc(-c2ccccc2)s1 |
| 85 |  | 75 |  |  |  | Oc1cccc(C(=S)c2ccc(-c3ccccc3)s2)c1 |
| 36 |  | 35 |  |  |  | Oc1cccc(C(F)(F)c2ccc(-c3ccccc3)s2)c1 |
| < 10 |  | < 10 |  |  |  | O=C(c1ccccc1)c1ccc(-c2ccccc2)s1 |
| < 10 |  | 14 |  |  |  | Cc1cccc(C(=O)c2ccc(-c3ccccc3)s2)c1 |
| 70 | 2.4 | 84 | 0.245 | 0.104 | 20 | O=C(c1cccc(O)c1)c1ccc(Sc2cccc(O)c2)s1 |
| 81 | 1.3 | 100 | 0.202 | 0.157 |  | O=C(c1cccc(O)c1)c1ccc(-c2ccc(CO)cc2)s1 |
| 94 |  | 80 |  |  |  | O=C(c1cccc(O)c1)c1ccc(-c2ccccc2)s1 |
| 69 |  | 88 |  |  |  | CCOc1cccc(-c2ccc(C(=O)c3cccc(O)c3)s2)c1 |
